Screening results from PubChem BioAssay.
Only some compounds are listed: those with a hit (about 2.9% of all), similar ones and a draw of the others.
TRPC6 act: mouse TRPC6 channel activators, primary screen, cell-based, HEK293, membrane potential dye | Short transient receptor potential channel 6 (Mus musculus), Q61143 | HEK293-TRPC6 membrane potential dye fluorescence; active compounds read high | B-score at 10 µM | 0.13% of 310,000 active | AID 2550, 2010;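 active = B-score of the integrated fluorescence ratio above library mean plus 3 SD, and starting fluorescence ratio within library mean plus 5 SD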;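 note: higher score means more depolarization so channel activation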
Target sequence (Q61143 whole entry, looked up): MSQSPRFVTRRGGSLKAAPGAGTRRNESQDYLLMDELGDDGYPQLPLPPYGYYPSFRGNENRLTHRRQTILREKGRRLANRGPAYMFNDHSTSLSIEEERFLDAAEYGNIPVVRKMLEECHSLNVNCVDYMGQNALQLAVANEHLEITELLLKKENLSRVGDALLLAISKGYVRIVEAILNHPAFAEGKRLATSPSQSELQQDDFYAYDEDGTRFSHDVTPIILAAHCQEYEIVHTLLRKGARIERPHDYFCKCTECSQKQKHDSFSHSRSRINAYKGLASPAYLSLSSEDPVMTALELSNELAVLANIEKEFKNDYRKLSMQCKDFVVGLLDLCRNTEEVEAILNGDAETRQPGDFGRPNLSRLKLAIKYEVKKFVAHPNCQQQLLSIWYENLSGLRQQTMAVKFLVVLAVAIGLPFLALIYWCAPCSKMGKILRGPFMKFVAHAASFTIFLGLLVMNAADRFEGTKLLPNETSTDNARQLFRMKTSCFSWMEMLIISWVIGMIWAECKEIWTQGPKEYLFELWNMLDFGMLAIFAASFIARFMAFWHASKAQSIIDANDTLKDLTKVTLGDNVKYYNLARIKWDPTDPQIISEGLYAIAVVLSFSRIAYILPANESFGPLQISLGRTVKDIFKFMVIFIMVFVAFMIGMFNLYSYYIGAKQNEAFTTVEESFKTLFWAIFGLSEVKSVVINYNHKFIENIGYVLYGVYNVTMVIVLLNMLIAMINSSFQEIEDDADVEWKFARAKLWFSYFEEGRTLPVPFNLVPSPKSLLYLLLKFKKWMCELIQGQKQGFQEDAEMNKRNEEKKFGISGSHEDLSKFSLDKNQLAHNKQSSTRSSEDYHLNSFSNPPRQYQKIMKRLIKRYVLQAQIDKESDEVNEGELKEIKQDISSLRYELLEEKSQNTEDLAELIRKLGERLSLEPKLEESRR
TRPC4 agonist: activators of mouse TRPC4 channel, primary screen, Fluo4 calcium, HEK293 TRPC4beta/mu-opioid cells. Short transient receptor potential channel 4 (Mus musculus), Q9QUQ5. Fluo4 calcium fluorescence; active compounds read high. B-score at 10 µM. 0.49% of 310,000 active. AID 2237, 2010;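 active = B-score above 5 SD of library B-scores, and initial fluorescence ratio not above library mean plus 5 SD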;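 note: positive B-score marks a calcium rise read as TRPC4 activation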
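Assay system: HEK293 stable line with TRPC4beta plus mu-opioid receptor; schedule: 45 min room-temperature Fluo4 loading, 110 s read; technique: kinetic Fluo4 calcium fluorescence; evaluation: integrated baseline-normalised fluorescence ratio, converted to per-well B score; controls: buffer (low) and maximal DAMGO (high)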
Kir21 block: inhibitors of mouse Kir2.1 inward-rectifier potassium channel | Inward rectifier potassium channel 2 (Mus musculus), P35561 | 0.85% of 310,000 active | B-score at 10 µM | HEK293-Kir2.1, FluxOR thallium flux fluorescence; active compounds read low;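 active = fluorescence ratio B-score at or below minus 3 SD of library scores, with starting-brightness B-score within 2 SD, cut at about -4.2 in these data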;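 note: channel flux triggered by added potassium and thallium sulfate stimulus; B-score of peak minus minimum fluorescence over baseline after thallium stimulus; more negative B-score means stronger Kir2.1 block with less thallium influx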
TRPC6 inh: mouse TRPC6 channel inhibitors, primary screen, cell-based, HEK293, membrane potential dye | Short transient receptor potential channel 6 (Mus musculus), Q61143 | ACh-evoked depolarization; active compounds read low | B-score at 10 µM | 1.1% of 310,000 active | AID 2553, 2010;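 active = B-score under library mean minus 3 SD, initial fluorescence not abnormally high, positive integrated signal ratio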;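 note: B-score derived from integrated fluorescence ratio over the kinetic read; more negative B-score means stronger inhibition of depolarization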
TRPC4 block: inhibitors of mouse TRPC4 channel, primary screen, Fluo4 calcium, HEK293 TRPC4beta/mu-opioid cells; AID 2247, 2010; B-score at 10 µM; 0.39% of 300,000 active; Short transient receptor potential channel 4 (Mus musculus), Q9QUQ5; DAMGO-evoked Fluo4 calcium flux; active compounds read low;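 active = B-score over 3 SD under the library average, no early fluorescence shift, positive overall ratio signal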
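Assay system: HEK293 cells with stable TRPC4beta plus mu-opioid receptor expression; Probe or stimulus: DAMGO in two steps, submaximal then maximal; Dosing: single-point compound dosing; Measured by: Fluo4 calcium-dye fluorescence, kinetic read; Read-out basis: B score from integrated Fluo4 fluorescence ratio.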
TRPC4 PAM: positive allosteric modulators of TRPC4, primary screen, cell-based, mouse TRPC4beta, HEK293 mu-opioid, Fluo-4 calcium. 0.42% of 310,000 active. B-score at 10 µM. Short transient receptor potential channel 4 (Mus musculus), Q9QUQ5. DAMGO EC20, Fluo-4 Ca2+ flux; active compounds read high;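 active = B-score of calcium response area above 5 SD of library B-scores, with initial fluorescence ratio within 5 SD of library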
TRPC4 spec 2: mouse TRPC4 off-target activity of TRPC6 inhibitors, second screen; 42% of 920 active; AID 2776; HEK293 TRPC4/MOR, membrane potential dye fluorescence; channel activated by saturating DAMGO dose; inhibition, % at 10 µM; shares compounds with TRPC6 inh;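 active = compounds whose fluorescence signal differed from control wells by over 3 SD, either direction, in both duplicate plates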
TRPC4 spec: mouse TRPC4 modulation by TRPC6 hits, confirmation, selectivity assay for TRPC6 inhibitor project, cell-based, HEK293 TRPC4/mu-opioid, membrane potential dye; AID 2777, 2010; membrane potential fluorescence; activity change, negative = inhibition, % at 10 µM; 61% of 920 active; shares compounds with TRPC6 inh;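 active = rise or fall in signal beyond 3 SD of buffer-only wells in both replicate plates, either sign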;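 note: integrated kinetic ratio of fluorescence range over baseline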
HEK293 MPD ctr 2-1: nonspecific membrane potential effects, parental HEK293, confirmation, counter-screen for TRPC6 inhibitor project, cell-based, second counter screen | signal change vs control, % at 10 µM | shares compounds with TRPC6 inh | parental HEK293 membrane potential dye fluorescence; maximal acetylcholine challenge after compound addition | AID 2779, 2010 | 31% of 920 active;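 active = membrane potential signal moving either way by over 3 SD of the maximum-effect control, in both duplicate plates, meaning non-specific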
HEK293 MPD ctr-1: membrane potential modulation in parental HEK293, confirmation, counter-screen for TRPC6 inhibitor project, cell-based. shares compounds with TRPC6 inh. parental HEK293 membrane potential dye fluorescence. membrane potential signal change, % at 10 µM. 60% of 920 active. AID 2780, 2010;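 active = membrane potential signal shifting up or down by more than 3 SD of buffer-only wells, on both duplicate plates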
HEK293 MPD ctr-2: parental HEK293 membrane potential modulation, confirmation, counter-screen for TRPC6 modulator project, cell-based. shares compounds with TRPC6 inh. membrane potential dye fluorescence. membrane potential signal change, % at 10 µM. 51% of 2,400 active. AID 488924, 2010;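 active = membrane potential signal moves up or down beyond 5 SD from buffer-only wells, on both duplicate plates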
HEK293 MPD ctr 2-2: second counter-screen for TRPC6 modulators: effect in parental HEK293 cells. membrane potential dye fluorescence; after compound, maximal acetylcholine stimulation. 14% of 2,400 active. shares compounds with TRPC6 inh. AID 488926. inhibition, % at 10 µM;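 active = membrane potential signal drops by more than 5 SD from the mean control signal, in both duplicate plates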
TRPC4 ctr mod: TRPC4 modulation by TRPC6 hit compounds, confirmation, selectivity assay for TRPC6 modulator project, cell-based, HEK293 TRPC4/mu-opioid, membrane potential dye, mouse; percent change from control (negative = decrease, positive = increase), % at 10 µM; 69% of 2,400 active; membrane potential fluorescence; shares compounds with TRPC6 inh;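 active = membrane potential signal moved up or down beyond 5 SD of buffer control wells, in both duplicate plates, actives on both sides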
TRPC4 ctr inh 2: mouse TRPC4 off-target activity of TRPC6 modulators, second screen. shares compounds with TRPC6 inh. HEK293 TRPC4/mu-opioid, membrane potential dye fluorescence; stimulated with maximal-effect DAMGO. inhibition, % at 10 µM. 55% of 2,400 active. AID 488928;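 active = drop in membrane potential signal beyond 5 SD of the control wells in both duplicate plates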;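 note: TRPC4 counter screen for TRPC6 hits run under conditions tuned for TRPC6 not TRPC4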
TRPC6 block conf: mouse TRPC6 channel inhibitors, confirmation, HEK293 cells, membrane potential dye, duplicate; inhibition, % at 10 µM; shares compounds with TRPC6 inh; AID 488960, 2010; 43% of 3,300 active; ACh-evoked depolarization;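 active = fluorescence ratio falls more than 5 SD below the full-stimulation control mean, in both duplicate runs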;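 note: integrated fluorescence ratio of peak minus minimum over baseline after agonist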
TRPC6 act conf: mouse TRPC6 channel activators, confirmation, HEK293 cells, membrane potential dye, duplicate; shares compounds with TRPC6 inh; HEK293-TRPC6 membrane potential dye fluorescence, FDSS; activation, % at 10 µM; 11% of 2,800 active; AID 488961, 2010;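 active = ratio signal rise beyond 5 SD above unstimulated control wells' mean, seen in both duplicate runs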
Large screens that a line does not name were inactive (follow-up assays come after a bar, where shown).

COC(=O)c1[nH]c2ccc(C)cc2c1NC(=O)CCN1CCN(C2CCCCC2)CC1	none
O=C(c1ccccc1Cl)N1CCN(Cc2ccc3c(c2)OCO3)CC1	TRPC6 act 13 | HEK293 MPD ctr-2 inactive | HEK293 MPD ctr 2-2 inactive | TRPC4 ctr mod inactive | TRPC4 ctr inh 2 inactive | TRPC6 block conf inactive | TRPC6 act conf 32%
NC(=O)COc1ccc2oc(-c3ccccc3)cc(=O)c2c1	none
COCCN(C(=O)CSc1nc2ccc(C)cc2[nH]1)c1c(N)n(Cc2ccccc2)c(=O)[nH]c1=O	none
COc1cc(C(CCN2CCCC(C)C2)c2c(OC)cc(OC)c3c(-c4ccccc4)cc(=O)oc23)cc(OC)c1OC (centres undefined)	TRPC6 inh -7.81 | TRPC4 spec 2 44.0% | TRPC4 spec -11.1% | HEK293 MPD ctr 2-1 inactive | HEK293 MPD ctr-1 inactive | TRPC6 block conf inactive | TRPC6 act conf inactive
COc1cccc2c(C)cc(N3CCCCCC3)nc12	TRPC6 inh -9.4 | HEK293 MPD ctr-2 -262% | HEK293 MPD ctr 2-2 inactive | TRPC4 ctr mod -47% | TRPC4 ctr inh 2 86% | TRPC6 block conf 46% | TRPC6 act conf inactive
CC(C)C(NC(=O)c1ccco1)C(=O)NCC(c1ccco1)N(C)C (centres undefined)	none
COc1cc2c(cc1OC)-c1c(OC)c(OC)cc3ccnc(c13)C2=O	TRPC6 inh -7.86 | TRPC4 spec 2 63.0% | TRPC4 spec -26.2% | HEK293 MPD ctr 2-1 -58.0% | HEK293 MPD ctr-1 -425.5% | TRPC6 block conf 53.8% | TRPC6 act conf inactive
